Laboratory results: ChEMBL document CHEMBL1132636, “Phthalein derivatives as a new tool for selectivity in thymidylate synthase inhibition” (J Med Chem, 1999)
Values after ≈ are worked out from the molar mass of the structure shown.

Columns and labels:
Cryptococcus neoformans = experiment: In vitro inhibition of Cryptococcus neoformans growth.; format: functional
Procedure, shortened: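 Cr. neoformans in Sabouraud dextrose broth pH 5.7, 10³ blastospores or CFU/tube, serial compound dilutions, 37 °C, read after 5 days. MIC is the lowest concentration with no macroscopic growth. MGC is taken by subculturing negative tubes onto drug-free Sabouraud agar.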

[1] = Ratio of cytotoxic concentration to that of minimum inhibitory concentration against Streptococcus (CC50/MIC50).; format: functional
Staphylococcus aureus [2] = experiment: In vitro inhibition of Staphylococcus aureus growth.; format: functional
Procedure, shortened: (§1)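 Bacterial clinical isolates (S. aureus, group D Streptococcus) grown in nutrient broth pH 7.2, inoculum 10³ cells/tube, with serial dilutions of compound from a DMSO stock.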

Staphylococcus aureus [3] = experiment: In vitro evaluation for minimum germicidal effect on Staphylococcus aureus was determined; format: functional
[4] = system: thymidylate synthase (Lactobacillus casei)
Streptococcus [5] = experiment: In vitro minimum concentration for germicidal effect on Streptococcus.; format: functional
MT4 = experiment: In vitro cytotoxicity against mock infected MT-4 cells.; format: functional; settings: Homo sapiens
Procedure, shortened: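 Uninfected MT-4 cells, 1 × 10⁴ per well in RPMI with 10% FCS, with serial compound dilutions from a DMSO stock. Incubated 4 days at 37 °C, run in parallel with the anti-HIV assay. Viable cells counted by MTT; reported as CC50.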

Streptococcus [6] = experiment: In vitro inhibition of Streptococcus growth.; format: functional; procedure, shortened: as §1
[7] = molecular target: Thymidylate synthase (Homo sapiens) (UniProt P04818)
Thymidylate synthase (Homo sapiens), sequence (P04818 2-313 limits assumed): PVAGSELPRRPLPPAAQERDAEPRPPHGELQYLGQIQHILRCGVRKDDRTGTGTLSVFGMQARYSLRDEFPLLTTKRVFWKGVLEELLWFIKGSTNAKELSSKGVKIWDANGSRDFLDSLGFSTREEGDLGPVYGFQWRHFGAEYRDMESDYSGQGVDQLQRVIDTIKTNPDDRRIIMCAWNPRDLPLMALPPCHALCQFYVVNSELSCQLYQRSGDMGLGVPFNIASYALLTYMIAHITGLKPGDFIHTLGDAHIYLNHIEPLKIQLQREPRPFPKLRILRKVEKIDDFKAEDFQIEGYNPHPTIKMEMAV

[8] = system: thymidylate synthase (Pneumocystis carinii)
[9] = system: thymidylate synthase (Cryptococcus neoformans)
[10] = molecular target: T1, Thymidylate synthase (Lactobacillus casei) (UniProt P00469); settings: Lacticaseibacillus casei
T1 sequence (whole entry): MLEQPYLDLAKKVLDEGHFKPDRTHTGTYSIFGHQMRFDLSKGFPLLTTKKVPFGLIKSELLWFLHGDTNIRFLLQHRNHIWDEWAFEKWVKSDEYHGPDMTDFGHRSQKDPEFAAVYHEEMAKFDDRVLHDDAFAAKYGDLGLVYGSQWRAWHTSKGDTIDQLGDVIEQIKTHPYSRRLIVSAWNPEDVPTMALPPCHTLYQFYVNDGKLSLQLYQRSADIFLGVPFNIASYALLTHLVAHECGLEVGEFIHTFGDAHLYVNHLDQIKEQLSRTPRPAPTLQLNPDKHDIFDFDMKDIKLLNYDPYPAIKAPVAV

[11] = molecular target: T1, Thymidylate synthase (Lactobacillus casei); experiment: Compound was evaluated for the percentage inhibition against Lactobacillus casei Thymidylate synthase (LcTS) at 27 uM; settings: Lacticaseibacillus casei
Procedure, shortened: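 Single concentration 27 µM, initial TS rates measured with and without inhibitor; IF = Vii/Vi. Purified L. casei TS, TES 50 mM pH 7.4 buffer with MgCl2, formaldehyde, EDTA, 2-mercaptoethanol; dUMP 120 µM, folate 60 µM, 20 °C. Read-out is absorbance rise at 340 nm. At least three determinations, each within 10% of the mean.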

MIC (Cryptococcus neoformans) | MIC (Staphylococcus aureus [2]) | IF [4] | MIC (Streptococcus [6]) | IF [7] | IF [8] | IF [9] | IF [10] | inhibition [11] | Structure (SMILES) | SI [1] | MGC (Staphylococcus aureus [3]) | MGC (Streptococcus [5]) | CC50 (MT4)
> 200 µM | 3.1 µM | 0.36 | 3.1 µM | 1 | – | – | – | – | O=C1OC(c2ccc(O)c(Cl)c2)(c2ccc(O)c(Cl)c2)c2ccc(Br)c3cccc1c23.O=C1OC(c2ccc(O)c(Cl)c2)(c2ccc(O)c(Cl)c2)c2cccc3c(Br)ccc1c23 | 49.6 | 12.5 µM | 3.1 µM | 154 µM
9.37 µM | 3 µM | – | 1.6 µM | 1 | – | – | – | – | O=C1OC(c2ccc(O)c(Cl)c2)(c2ccc(O)c(Cl)c2)c2ccc(Cl)c3cccc1c23.O=C1OC(c2ccc(O)c(Cl)c2)(c2ccc(O)c(Cl)c2)c2cccc3c(Cl)ccc1c23 | – | 3 µM | 1.6 µM | 63 µM
> 89 µM | > 89 µM | – | 72 µM (≈ 25.1 µg/mL) | 1 | – | – | – | – | Cc1ccc(C(C)C)c(O)c1C1(O)OC(=O)c2cccc3cccc1c23 (stereo not drawn) | – | – | >89 µM | 89 µM
> 41 µM | 15 µM (≈ 6.2 µg/mL) | – | > 41 µM | 0.424 | – | – | – | – | O=C1OC(c2ccc(O)cc2)(c2ccc(O)cc2)c2ccc([N+](=O)[O-])c3cccc1c23 | – | 30 µM | – | 41 µM
> 94 µM | 15 µM (≈ 6.07 µg/mL) | 0.298 | 15 µM (≈ 6.07 µg/mL) | 0.521 | 0.582 | 0.507 | – | – | O=C1OC(c2ccc(O)c(F)c2)(c2ccc(O)c(F)c2)c2cc3ccccc3cc21 | 6.2 | 30 µM | 15 µM | 94 µM
> 54 µM | 17 µM (≈ 6.26 µg/mL) | 0.529 | 8 µM (≈ 2.95 µg/mL) | 0.172 | 0.498 | 0.389 | – | – | O=C1OC(c2ccc(O)cc2)(c2ccc(O)c3ccccc23)c2ccccc21 (stereo not drawn) | 6.7 | 54 µM | 34 µM | 54 µM
> 66 µM | 4 µM (≈ 1.49 µg/mL) | 0.086 | 8 µM (≈ 2.97 µg/mL) | 1 | 0.418 | < 0.04 | – | – | O=C1OC(O)(c2ccc(O)c(Cl)c2)c2ccc([N+](=O)[O-])c3cccc1c23 (stereo not drawn) | 8.24 | 17 µM | 8 µM | 66 µM
> 41 µM | 34 µM (≈ 12.5 µg/mL) | – | 17 µM (≈ 6.26 µg/mL) | 0.272 | – | – | – | – | O=C1OC(c2ccc(O)cc2)(c2ccc(O)cc2)c2cccc3cccc1c23 | – | 41 µM | 34 µM | 41 µM
> 53 µM | 16 µM (≈ 6.31 µg/mL) | 0.409 | 16 µM (≈ 6.31 µg/mL) | 0.475 | 0.344 | 0.344 | – | – | O=C1OC(c2ccc(O)cc2)(c2ccc(O)cc2)c2ccc3c4c(ccc1c24)CC3 | 3.3 | 32 µM | 32 µM | 53 µM
37.5 µM | 7 µM | 0.112 | 7 µM | 0.453 | 0.536 | 0.243 | – | – | O=C1OC(c2ccc(O)cc2)(c2ccc(O)cc2)c2ccc(Br)c3cccc1c23.O=C1OC(c2ccc(O)cc2)(c2ccc(O)cc2)c2cccc3c(Br)ccc1c23 | 10.8 | 28 µM | 28 µM | 76 µM
> 58 µM | > 58 µM | – | 38 µM (≈ 12.1 µg/mL) | 0.182 | – | – | 0.444 | – | O=C1OC(c2ccc(O)cc2)(c2ccc(O)cc2)c2ccccc21 [PHENOLPHTHALEIN] | – | – | 58 µM | 58 µM
> 200 µM | 3.1 µM (≈ 1.36 µg/mL) | 0.093 | 3.1 µM (≈ 1.36 µg/mL) | 0.103 | – | – | – | – | O=C1OC(c2ccc(O)c(Cl)c2)(c2ccc(O)c(Cl)c2)c2cc3ccccc3cc21 | 39.6 | 6.2 µM | 6.2 µM | 120 µM
> 69 µM | 8 µM | – | 8 µM | 0.438 | – | – | – | – | O=C1OC(c2ccc(O)cc2)(c2ccc(O)cc2)c2ccc(Cl)c3cccc1c23.O=C1OC(c2ccc(O)cc2)(c2ccc(O)cc2)c2cccc3c(Cl)ccc1c23 | – | 16 µM | 8 µM | 69 µM
9.37 µM (≈ 4.1 µg/mL) | 7 µM (≈ 3.06 µg/mL) | – | 1.8 µM (≈ 0.787 µg/mL) | 0.814 | – | – | – | – | O=C1OC(c2ccc(O)c(Cl)c2)(c2ccc(O)c(Cl)c2)c2cccc3cccc1c23 | – | 14 µM | 3.5 µM | 46 µM
> 200 µM | 25 µM (≈ 10.1 µg/mL) | – | 25 µM (≈ 10.1 µg/mL) | 1 | – | – | – | – | O=C1OC(c2ccc(O)c(F)c2)(c2ccc(O)c(F)c2)c2cccc3cccc1c23 | – | 50 µM | 25 µM | 117 µM
> 77 µM | 32 µM (≈ 12.4 µg/mL) | 0.47 | 32 µM (≈ 12.4 µg/mL) | 0.67 | 0.725 | 0.704 | – | – | O=C1OC(c2ccc(O)c(Cl)c2)(c2ccc(O)c(Cl)c2)c2ccccc21 | 2.4 | 64 µM | 32 µM | 77 µM
> 79 µM | 17 µM (≈ 6.26 µg/mL) | 0.247 | 34 µM (≈ 12.5 µg/mL) | 0.594 | 0.459 | 0.215 | – | – | O=C1OC(c2ccc(O)cc2)(c2ccc(O)cc2)c2cc3ccccc3cc21 | 2.3 | 68 µM | 34 µM | 79 µM
18.7 µM (≈ 5.47 µg/mL) | > 263 µM | 0.781 | 171 µM (≈ 50 µg/mL) | 0.957 | 0.151 | 0.576 | – | – | O=C1OC(O)(c2ccccc2O)c2cccc3cccc1c23 (stereo not drawn) | 1.5 | – | 263 µM | 263 µM
> 21 µM | > 21 µM | 0.624 | > 21 µM | 1 | 0.749 | 0.836 | – | 47% | COc1ccc(C2(c3ccc(OC)cc3)OC(=O)c3cccc4cccc2c34)cc1 | – | – | – | 21 µM
